In general, IC50 refers to the concentration needed to halve the response being measured.

Molecules are shown by their SMILES. The source made the active and inactive calls. The calls are words filed in the database; no cut-off is given here.

The record followed here is ChEMBL document CHEMBL5223158, “Identification of 2-Aminoacyl-1,3,4-thiadiazoles as Prostaglandin E2 and Leukotriene Biosynthesis Inhibitors” (ACS Med Chem Lett, 2023).

In assay [1] the target is T1, Polyunsaturated fatty acid 5-lipoxygenase (Homo sapiens) (UniProt P09917).
T1 sequence (whole entry): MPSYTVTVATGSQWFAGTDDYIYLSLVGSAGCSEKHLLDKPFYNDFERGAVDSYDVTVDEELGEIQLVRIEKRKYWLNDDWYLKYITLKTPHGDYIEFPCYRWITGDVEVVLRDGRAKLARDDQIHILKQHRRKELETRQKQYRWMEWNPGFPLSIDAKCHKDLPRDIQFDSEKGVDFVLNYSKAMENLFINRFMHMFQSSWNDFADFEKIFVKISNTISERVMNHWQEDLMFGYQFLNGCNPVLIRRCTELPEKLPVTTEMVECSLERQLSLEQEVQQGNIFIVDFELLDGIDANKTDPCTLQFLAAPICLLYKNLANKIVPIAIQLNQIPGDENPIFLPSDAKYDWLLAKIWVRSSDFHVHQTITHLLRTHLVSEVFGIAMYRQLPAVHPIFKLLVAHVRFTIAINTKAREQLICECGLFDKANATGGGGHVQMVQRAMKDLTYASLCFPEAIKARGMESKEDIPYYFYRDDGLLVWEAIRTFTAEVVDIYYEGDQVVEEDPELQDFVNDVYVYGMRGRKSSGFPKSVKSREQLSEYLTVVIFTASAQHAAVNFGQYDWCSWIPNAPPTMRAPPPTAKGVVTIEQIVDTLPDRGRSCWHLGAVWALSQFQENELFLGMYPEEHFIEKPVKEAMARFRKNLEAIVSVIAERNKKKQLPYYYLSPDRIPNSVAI
The experiment in a line: Inhibition of human recombinant 5-LO expressed in Escherichia coli BL21 using arachidonic acid as substrate assessed as residual activity at 10 uM preincubated for 10 mins followed by substrate addition and measured after 10 mins by RP-HPLC analysis relative to control. The settings on record: time 20.0 min.

A further assay has as its system Macrophage. The assay can be described thus: Inhibition of 5-LO product formation in Staphylococcus aureus activated human monocyte derived macrophages at 10 uM preincubated for 15 mins followed by Staphylococcus aureus activation for 90 mins by UPLC-MS/MS analysis. Format: functional, cell-based. The conditions noted are these: time 105.0 min.
Another assay relates to A549. The assay can be described thus: Inhibition of PGE2 biosynthesis in IL-1β stimulated human A549 cells incubated for 24 hrs by ELISA. The settings on record: dose 5-10 µM.
For assay [2], the system named is Mus musculus. The experiment in a line: Anti-inflammatory activity against CD-1 mouse model of zymosan-induced peritonitis assessed as reduction in leucocyte recruitment in peritoneal cavity at 3 mg/kg, ip pretreated with zymosan for 30 mins followed by compound addition and measured after 4 to 24 hrs by TC10 automated cell counter analysis. Format: functional, organism-based. The conditions noted are these: time 4-24 hrs.

The test system of assay [3] is Mus musculus. The assay can be described thus: Anti-inflammatory activity against CD-1 mouse model of zymosan-induced peritonitis assessed as reduction in IL-1beta level at 3 mg/kg, ip pretreated with zymosan for 30 mins followed by compound addition and measured after 4 to 24 hrs by ELISA. In kind it is functional, organism-based. The settings on record: time 4-24 hrs.

The test system of assay [4] is Mus musculus. The experiment in a line: Anti-inflammatory activity against CD-1 mouse model of zymosan-induced peritonitis assessed as reduction in IL-6 level at 3 mg/kg, ip pretreated with zymosan for 30 mins followed by compound addition and measured after 4 to 24 hrs by ELISA. In kind it is functional, organism-based. The settings on record: time 4-24 hrs. (In general: ELISA stands for enzyme-linked immunosorbent assay.)

Assay [5] relates to Mus musculus. The assay can be described thus: Anti-inflammatory activity against CD-1 mouse model of zymosan-induced peritonitis assessed as reduction in PGE2 level at 3 mg/kg, ip pretreated with zymosan for 30 mins followed by compound addition and measured after 4 to 24 hrs by ELISA. Format: functional, organism-based. The conditions noted are these: time 4-24 hrs.
Assay [6] concerns Mus musculus. The experiment in a line: Anti-inflammatory activity against CD-1 mouse model of zymosan-induced peritonitis assessed as reduction in IL-10 level at 3 mg/kg, ip pretreated with zymosan for 30 mins followed by compound addition and measured after 24 hrs by ELISA. Format: functional, organism-based.
Assay [7] addresses T2, Polyunsaturated fatty acid 5-lipoxygenase (Homo sapiens, UniProt P09917).
T2 sequence (P09917 whole entry): T1 sequence (whole entry)
The experiment in a line: Inhibition of human recombinant 5-LO expressed in Escherichia coli BL21 using arachidonic acid as substrate preincubated for 10 mins followed by substrate addition and measured after 10 mins by RP-HPLC analysis.

In assay [8] the test system is J774.A1. The assay can be described thus: Modulation of IL-6 production in LPS-stimulated mouse J774.A1 cells at 1 uM incubated for 24 hrs by ELISA. In kind it is functional, cell-based. An outline of the steps:
(§1)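 Murine J774A.1 macrophages were stimulated with LPS and exposed to test compounds. IL-6 and PGE2 released were measured in pg/mL. Mean ± SD.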

The test system of assay [9] is J774.A1. The experiment in a line: Modulation of PGE2 production in LPS-stimulated mouse J774.A1 cells at 1 uM incubated for 24 hrs by ELISA. Format: functional, cell-based. In short, it runs like this: as §1
Assay [10] has as its system Mus musculus. The assay can be described thus: Anti-inflammatory activity against CD-1 mouse model of zymosan-induced peritonitis assessed as reduction in leucocyte recruitment in lavage fluid at 1 to 10 mg/kg, ip pretreated with zymosan for 30 mins followed by compound addition and measured after 4 to 24 hrs by TC10 automated cell counter analysis. The conditions noted are these: dose 1-10 mg/kg, time 4-24 hrs. In kind it is functional, organism-based. An outline of the steps: (§2)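 Mice got zymosan 500 mg/kg i.p.; test compound was injected i.p. 30 min later. PBS-only controls were included, along with a dexamethasone (3 mg/kg) reference group. Peritoneal exudate was collected at 4 and 24 h. Total cells were counted, and IL-1β, IL-6, PGE2 and IL-10 were measured in exudate, normalized to exudate levels. Mean ± SD.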

Assay [11] deals with Mus musculus. The experiment in a line: Anti-inflammatory activity against CD-1 mouse model of zymosan-induced peritonitis assessed as reduction in IL-1beta level at 10 mg/kg, ip pretreated with zymosan for 30 mins followed by compound addition and measured after 4 to 24 hrs by ELISA. The settings on record: time 4-24 hrs. In kind it is functional, organism-based. In short, it runs like this:
as §2

Assay [12] concerns Mus musculus. The assay can be described thus: Anti-inflammatory activity against CD-1 mouse model of zymosan-induced peritonitis assessed as reduction in IL-6 level at 10 mg/kg, ip pretreated with zymosan for 30 mins followed by compound addition and measured after 4 to 24 hrs by ELISA. In kind it is functional, organism-based. The conditions noted are these: time 4-24 hrs. An outline of the steps: as §2

Assay [13] concerns Mus musculus. The assay can be described thus: Anti-inflammatory activity against CD-1 mouse model of zymosan-induced peritonitis assessed as reduction in PGE2 level at 10 mg/kg, ip pretreated with zymosan for 30 mins followed by compound addition and measured after 4 to 24 hrs by ELISA. In kind it is functional, organism-based. The settings on record: time 4-24 hrs. In short, it runs like this:
as §2

Assay [14] deals with Mus musculus. The assay can be described thus: Anti-inflammatory activity against CD-1 mouse model of zymosan-induced peritonitis assessed as reduction in IL-10 level at 10 mg/kg, ip pretreated with zymosan for 30 mins followed by compound addition and measured after 24 hrs by ELISA. In kind it is functional, organism-based. An outline of the steps: as §2

Turning to `Nc1ccccc1-c1ccc(-c2nnc(NC(=O)c3c(Cl)ccnc3Cl)s2)cc1`, the Activity in [1] was 75.9%. The “5-LO product formation inhibition (active/inactive)” value with Macrophage was “Active”. Also, the inhibition entry in the assay with A549 was “Dose-Dependent Effect”.
`C[C@@H]1C[C@H]2[C@@H]3CCC4=CC(=O)C=C[C@]4(C)[C@@]3(F)[C@@H](O)C[C@]2(C)[C@@]1(O)C(=O)CO`: the result in the assay on Mus musculus [2], with Mus musculus [3], in the assay on Mus musculus [4], with Mus musculus [5] and in the assay on Mus musculus [6] was Active.
`Cc1cc(C(=O)Nc2nnc(-c3ccc(-c4cccc(O)c4)cc3)s2)cc(Cl)n1`: the “5-LO product formation inhibition (active/inactive)” value in the assay on Macrophage is “inactive”.
In the case of `Nc1ccccc1-c1ccc(-c2nnc(NC(=O)c3ccccc3Br)s2)cc1`, the IC50 in assay [7] worked out at 24.3 µM. For the same compound, in the assay with Macrophage, the “5-LO product formation inhibition (active/inactive)” value is “Active”. Moreover, the result in the assay on J774.A1 [8] was inactive. Further, the result with J774.A1 [9] was Active. The inhibition entry in the assay with A549 was “Dose-Dependent Effect”.
Consider `O=C(Nc1nnc(-c2ccc(-c3cccc(O)c3)cc2)s1)c1ccccc1Br`, for which, in assay [1], the Activity was 125%. The “5-LO product formation inhibition (active/inactive)” value in the assay on Macrophage is “Active”. For the same compound, the outcome with J774.A1 [8], in the assay on J774.A1 [9], with Mus musculus [10], in the assay with Mus musculus [11], with Mus musculus [12] and in the assay with Mus musculus [13] was Active. Moreover, the outcome in the assay with Mus musculus [14] was Active.
Regarding `Cc1cc(C(=O)Nc2nnc(-c3ccc(-c4ccccc4N)cc3)s2)cc(Cl)n1`, in assay [7], the IC50 was 42.8 µM. Further, the “5-LO product formation inhibition (active/inactive)” value with Macrophage is “Active”. In addition, the inhibition result in the assay on A549 was “Dose-Dependent Effect”.
